The values below come from ChEMBL document CHEMBL1133665, “Secondary amides of (R)-3,3,3-trifluoro-2-hydroxy-2-methylpropionic acid as inhibitors of pyruvate dehydrogenase kinase” (J Med Chem, 2000).

Each structure is given as a SMILES string. Calls of active or inactive are those of the source. No cut-off for these calls is given here. Some results are limits rather than exact numbers.

For assay [1], the species on record is Homo sapiens. The assay is described as follows: Effective concentration required to increase the oxidation of lactate in cellular assay using Human Skin Fibroblasts; Inactive. It counts as functional. The essentials: (§1)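 Human fibroblasts harvested with trypsin 2-4 days post-confluence and assayed in suspension ((3.5-5) × 10^5 cells per tube) with test compound or solvent control. Equilibrated at 37 °C, then started with DMEM-S containing 25 µM lactate and 0.2 µCi/mL d,l-[1-14C]lactate. Gassed with 95% O2/5% CO2 and shaken 25 min at 37 °C. Stopped with TCA; released 14CO2 trapped and counted by scintillation. EC50 ± standard error.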

For assay [2], the target named is Pyruvate dehydrogenase kinase (Rattus norvegicus, UniProt Q63065+A6IPZ9+Q64536+O54937). The assay is described as follows: Inhibitory activity tested against Pyruvate Dehydrogenase Kinase (PDHK) receptor from rats. It counts as protein assay. The essentials:
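Commercial PDH complex used as the kinase-containing preparation. PDHK inhibition read spectrophotometrically as NADH production at 340 nm, measured with and without ATP. IC50 ± standard error, from purified substances.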

The species named for assay [3] is Homo sapiens. The assay is described as follows: Effective concentration required to increase the oxidation of lactate in cellular assay using Human Skin Fibroblasts. It counts as functional. The essentials: as §1
The test system of assay [4] is Rattus norvegicus. The assay is described as follows: In vivo %control of lactate in normal Sprague-Dawley rats after 2 hr at a dose of 30 umol/Kg. The assay is classed as functional. The essentials:
(§2)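 Male Sprague-Dawley rats, about 200 g, randomly assigned to groups (n = 6/group) and fasted 24 h. Single oral dose of compound in 0.5% carboxymethylcellulose/0.2% Tween-80 (1 mL/100 g), or vehicle alone. Blood taken 2 h post-dose into heparin/fluoride tubes; lactate measured on a biochemistry analyzer. Expressed as percent of vehicle control; groups compared by two-tailed unpaired t-test.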

The test system of assay [5] is Rattus norvegicus. The assay is described as follows: In vivo %control of lactate in normal Sprague-Dawley rats after 2 hr at a dose of 300 umol/Kg. The assay is classed as functional. The essentials: as §2
For assay [6], the system named is Rattus norvegicus. Put plainly: In vivo %control of lactate in normal Sprague-Dawley rats after 2 hr at a dose of 30 umol/Kg; not active. The assay is classed as functional, organism-based. The essentials: as §2
Assay [7] has as its system Rattus norvegicus. Put plainly: In vivo %control of lactate in normal Sprague-Dawley rats after 2 hr at a dose of 100 umol/Kg; Not active. The assay is classed as functional, organism-based. The essentials:
as §2

The subject of assay [8] is Rattus norvegicus. Put plainly: In vivo %control of lactate in normal Sprague-Dawley rats after 2 hr at a dose of 10 umol/Kg. The assay is classed as functional. The essentials: as §2
The subject of assay [9] is Rattus norvegicus. The assay is described as follows: In vivo %control of lactate in normal Sprague-Dawley rats after 2 hr at a dose of 100 umol/Kg. It counts as functional. The essentials: as §2
Assay [10] concerns Rattus norvegicus. The assay is described as follows: In vivo %control of lactate in normal Sprague-Dawley rats after 2 hr at a dose of 1 umol/Kg. It counts as functional. The essentials:
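Male Sprague-Dawley rats, about 200 g, randomly assigned to groups (n = 6/group), fasted 24 h, then given compound orally in 0.5% carboxymethylcellulose with 0.2% Tween-80 (1 mL/100 g body weight) or vehicle alone. Blood drawn 2 h post-dose into heparin/fluoride tubes. Lactate measured on a dual-channel biochemistry analyzer and expressed as percent of vehicle control. Unpaired two-tailed t-test.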

In assay [11] the test system is Rattus norvegicus. Put plainly: In vivo %control of lactate in normal Sprague-Dawley rats after 2 hr at a dose of 30 umol/Kg; Not active. The assay is classed as functional, organism-based. The essentials: as §2
The subject of assay [12] is Rattus norvegicus. Put plainly: In vivo %control of lactate in normal Sprague-Dawley rats after 2 hr at a dose of 3 umol/Kg. It counts as functional. The essentials:
as §2

Usually IC50 stands for the point on the concentration scale where inhibition reaches its midpoint. Higher therefore signals weaker potency. Take `CC(C)(C)C(=O)N1CCC(Cc2ccccc2)CC1`: in the assay filed under Homo sapiens [1], the IA entry is “inactive”. Moreover, in assay [2], the IC50 is 282 µM.

The term EC50 denotes the midpoint of the concentration-response curve. Take `COc1cc(C(=O)N2CCN(C(=O)[C@@](C)(O)C(F)(F)F)C[C@H]2C)cc(OC)c1OC`: the EC50 in the assay listed under Homo sapiens [3] worked out at 0.159 µM. The molecule further returned an IC50 in assay [2] of 0.04 µM. Further, the Control turned out to be 71% in the assay on Rattus norvegicus [4] and 60% in the assay with Rattus norvegicus [5].

In turn, `C[C@@H]1CN(C(=O)[C@@](C)(O)C(F)(F)F)[C@@H](C)CN1Cc1ccccc1` displayed a concentration for half-maximal inhibition (IC50) in [2] of 0.082 µM. Further, in the assay on Rattus norvegicus [6], the NA result is “inactive”.

With `C[C@@H]1CN(C(=O)[C@@](C)(O)C(F)(F)F)CCN1C(=O)c1cccc2ccccc12`, the IC50 in assay [2] is 0.07 µM. In addition, in the assay on Rattus norvegicus [7], the NA entry was “inactive”.

As for `C[C@@H]1CN(C(=O)[C@@](C)(O)C(F)(F)F)CCN1C(=O)c1ccc(C#N)cc1`, the response in the assay filed under Homo sapiens [3] was half-maximal at 0.25 µM (EC50). The 50% inhibitory concentration (IC50) in [2] was found to be 0.079 µM. The Control with Rattus norvegicus [8] is 90%; in the assay on Rattus norvegicus [9] it was 67%; with Rattus norvegicus [4], 60%.

The molecule `O=C([O-])C(Cl)Cl.[Na+]` [SODIUM DICHLOROACETATE] gave an IC50 in assay [2] above 1000 µM. This molecule showed a Control in the assay with Rattus norvegicus [10] of 70%.

Regarding `CC(=O)N1CCC(Cc2ccccc2)CC1`, the IA result in the assay listed under Homo sapiens [1] was “inactive”. Besides, the IC50 in [2] was 74 µM.

Take `C[C@@](O)(C(=O)N1CCN(c2ccccn2)CC1)C(F)(F)F`: the response in the assay filed under Homo sapiens [3] was half-maximal at 13 µM (EC50). The same molecule came in with a half-maximal inhibitory concentration (IC50) in assay [2] of 3.37 µM. Moreover, the Control with Rattus norvegicus [5] worked out at 68%.

As to `CNC(=O)N1CCC(Cc2ccccc2)CC1`, in the assay listed under Homo sapiens [1], the IA result was “inactive”. In assay [2], this molecule gave an IC50 of 22.4 µM.

Take `C[C@@H]1CN(C(=O)[C@@](C)(O)C(F)(F)F)CCN1S(=O)(=O)c1cccc2ccccc12`: in [2], the IC50 stood at 0.025 µM. For the same molecule, the NA result with Rattus norvegicus [11] was “inactive”.

`C[C@@H]1CN(C(=O)[C@@](C)(O)C(F)(F)F)CCN1S(=O)(=O)c1ccccc1`: in assay [2], the half-maximal inhibitory concentration (IC50) amounted to 0.037 µM. Further, the NA result in the assay on Rattus norvegicus [11] is “inactive”.

In the case of `C[C@@](O)(C(=O)N1CCN(c2ccccc2)CC1)C(F)(F)F`, in the assay listed under Homo sapiens [3], the EC50 stood at 25.2 µM. In assay [2], this molecule showed an IC50 of 4.16 µM. In the assay on Rattus norvegicus [5], this molecule gave a Control of 68%.

In the assay filed under Homo sapiens [3], `C[C@@H]1CN(C(=O)[C@@](C)(O)C(F)(F)F)[C@@H](C)CN1C(=O)c1ccc(C#N)cc1` returned a half-maximal effective concentration (EC50) of 0.057 µM. The IC50 in assay [2] came to 0.016 µM. Moreover, the Control with Rattus norvegicus [10] worked out at 87%; in the assay with Rattus norvegicus [8] it was 74%; in the assay on Rattus norvegicus [12] it was 90%.
